Data published in ChEMBL document CHEMBL1255544, “Synthesis and evaluation of novel chloropyrrole molecules designed by molecular hybridization of common pharmacophores as potential antimicrobial agents” (2010).
Converted amounts (≈) assume the structure as drawn. The source made the active and inactive calls. No cut-off for these calls is given here.

Tests used:
Escherichia coli [1] = assay: Antimicrobial activity against Escherichia coli ATCC […] after 24 hrs by disk diffusion method; type: functional
How it was run: (§1)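 Zone of inhibition by disc diffusion against E. coli ATCC-25922, S. aureus ATCC-25923, P. aeruginosa ATCC-27853 and recultured Klebsiella pneumoniae.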

Staphylococcus aureus [2] = assay: Antimicrobial activity against Staphylococcus aureus ATCC 25923 after 24 hrs by disk diffusion method; type: functional; how it was run: as §1
Pseudomonas aeruginosa [3] = assay: Antimicrobial activity against Pseudomonas aeruginosa ATCC 27853 after 24 hrs by disk diffusion method; type: functional; how it was run: as §1
Klebsiella pneumoniae [4] = assay: Antimicrobial activity against Klebsiella pneumoniae after 24 hrs by disk diffusion method; type: functional; how it was run: as §1
Candida albicans [5] = assay: Antimicrobial activity against Candida albicans after 48 hrs by agar dilution method; type: functional
How it was run: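 Candida albicans tested by agar dilution, with compounds in DMSO.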

Escherichia coli [6] = assay: Antimicrobial activity against Escherichia coli ATCC […] after 24 hrs by broth dilution method; type: functional
How it was run: (§2)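 MIC by broth dilution: the lowest concentration (highest dilution) that arrested bacterial or fungal growth. Strains were E. coli ATCC-25922, S. aureus ATCC-25923, P. aeruginosa ATCC-27853 and C. albicans.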

Staphylococcus aureus [7] = assay: Antimicrobial activity against Staphylococcus aureus ATCC 25923 after 24 hrs by broth dilution method; type: functional; conditions: ATCC 25923, 24 h; how it was run: as §2
Pseudomonas aeruginosa [8] = assay: Antimicrobial activity against Pseudomonas aeruginosa ATCC 27853 after 24 hrs by broth dilution method; type: functional; conditions: ATCC 27853, 24 h; how it was run: as §2
Candida albicans [9] = assay: Antimicrobial activity against Candida albicans after 48 hrs by broth dilution method; type: functional; how it was run: as §2
Klebsiella pneumoniae [10] = assay: Antimicrobial activity against Klebsiella pneumoniae at 100 ug/ml after 24 hrs by broth dilution method; type: functional, organism-based

Row | SMILES | diameter of the inhibition zone (DIZ) (Escherichia coli [1]) [mm] | diameter of the inhibition zone (DIZ) (Staphylococcus aureus [2]) [mm] | diameter of the inhibition zone (DIZ) (Pseudomonas aeruginosa [3]) [mm] | diameter of the inhibition zone (DIZ) (Klebsiella pneumoniae [4]) [mm] | diameter of the inhibition zone (DIZ) (Candida albicans [5]) [mm] | MIC (Escherichia coli [6]) [µg/mL] | MIC (Staphylococcus aureus [7]) [µg/mL] | MIC (Pseudomonas aeruginosa [8]) [µg/mL] | MIC (Candida albicans [9]) [µg/mL] | Activity (Klebsiella pneumoniae [10])
1 | COc1ccc(/C=C/C(=O)c2cc(Cl)c(Cl)[nH]2)cc1OC | 15 | 24 | 17 | 18 | 18 | 6.25 (≈ 19.2 µM) | 3.12 (≈ 9.58 µM) | 25 (≈ 76.6 µM) | 50 (≈ 153 µM) | 
2 | O=C(/C=C/c1ccco1)c1cc(Cl)c[nH]1 | 20 | 22 | 17 |  | 18 | 12.5 (≈ 56.4 µM) | 12.5 (≈ 56.4 µM) | 25 (≈ 113 µM) | 50 (≈ 226 µM) | inactive
3 | O=C(N/N=C/c1ccccc1O)c1cc(Cl)c[nH]1 | 20 | 17 | 14 |  | 18 | 6.25 (≈ 23.7 µM) | 6.25 (≈ 23.7 µM) | 100 (≈ 379 µM) | 25 (≈ 94.8 µM) | inactive
4 | O=C(/C=C/c1ccc(Cl)cc1)c1cc(Cl)c[nH]1 | 12 | 16 | 16 |  | 13 | 25 (≈ 93.9 µM) | 12.5 (≈ 47 µM) | 100 (≈ 376 µM) | 50 (≈ 188 µM) | inactive
5 | COc1ccc(/C=C/C(=O)c2cc(Cl)c[nH]2)cc1OC | 16 | 13 | 14 |  | 12 | 12.5 (≈ 42.8 µM) | 12.5 (≈ 42.8 µM) | 100 (≈ 343 µM) | 50 (≈ 171 µM) | inactive
6 | COc1ccc(/C=N/NC(=O)c2cc(Cl)c(Cl)[nH]2)cc1OC | 20 | 25 | 18 | 17 | 24 | 3.12 (≈ 9.13 µM) | 1.56 (≈ 4.56 µM) | 12.5 (≈ 36.5 µM) | 12.5 (≈ 36.5 µM) | 
7 | O=C(/C=C/c1ccccc1O)c1cc(Cl)c[nH]1 | 10 | 16 | 18 |  | 15 | 25 (≈ 101 µM) | 12.5 (≈ 50.5 µM) | 25 (≈ 101 µM) | 50 (≈ 202 µM) | inactive
8 | O=C(N/N=C/c1ccco1)c1cc(Cl)c[nH]1 | 23 | 24 | 15 |  | 21 | 25 (≈ 105 µM) | 25 (≈ 105 µM) | 100 (≈ 421 µM) | 25 (≈ 105 µM) | inactive
9 | C[C@@H]1[C@H](O)[C@@H](C)/C=C/C=C/C=C/C=C/C=C/C=C/C=C/[C@H](O[C@@H]2O[C@H](C)[C@@H](O)[C@H](N)[C@@H]2O)C[C@@H]2O[C@](O)(C[C@@H](O)C[C@@H](O)[C@H](O)CC[C@@H](O)C[C@@H](O)CC(=O)O[C@H]1C)C[C@H](O)[C@H]2C(=O)O [AMPHOTERICIN B] |  |  |  |  | 25 |  |  |  | 1.56 (≈ 1.69 µM) | 
10 | COc1ccc(OC)c(/C=N/NC(=O)c2cc(Cl)c(Cl)[nH]2)c1 | 20 | 24 | 13 | 18 | 24 | 3.12 (≈ 9.13 µM) | 1.56 (≈ 4.56 µM) | 25 (≈ 73.1 µM) | 12.5 (≈ 36.5 µM) | 
11 | CN(C)c1ccc(/C=N/NC(=O)c2cc(Cl)c[nH]2)cc1 | 17 | 10 | 14 |  | 18 | 12.5 (≈ 43 µM) | 12.5 (≈ 43 µM) | 100 (≈ 344 µM) | 25 (≈ 86 µM) | inactive
12 | COc1ccc(/C=N/NC(=O)c2cc(Cl)c[nH]2)cc1OC | 12 | 20 | 16 |  | 20 | 12.5 (≈ 40.6 µM) | 12.5 (≈ 40.6 µM) | 100 (≈ 325 µM) | 25 (≈ 81.2 µM) | inactive
13 | O=C(N/N=C/c1ccc(Cl)cc1)c1cc(Cl)c[nH]1 | 16 | 26 | 15 |  | 17 | 12.5 (≈ 44.3 µM) | 3.12 (≈ 11.1 µM) | 100 (≈ 354 µM) | 25 (≈ 88.6 µM) | inactive
14 | COc1ccc(/C=C/C(=O)c2cc(Cl)c[nH]2)cc1 | 16 | 18 | 15 |  | 12 | 12.5 (≈ 47.8 µM) | 12.5 (≈ 47.8 µM) | 25 (≈ 95.5 µM) | 50 (≈ 191 µM) | inactive
15 | COc1ccc(/C=N/NC(=O)c2cc(Cl)c[nH]2)cc1 | 10 | 18 | 14 |  | 15 | 12.5 (≈ 45 µM) | 12.5 (≈ 45 µM) | 100 (≈ 360 µM) | 25 (≈ 90 µM) | inactive
16 | COc1ccc(OC)c(/C=C/C(=O)c2cc(Cl)c[nH]2)c1 | 18 | 19 | 15 |  | 16 | 12.5 (≈ 42.8 µM) | 12.5 (≈ 42.8 µM) | 100 (≈ 343 µM) | 50 (≈ 171 µM) | inactive
17 | COc1ccc(OC)c(/C=N/NC(=O)c2cc(Cl)c[nH]2)c1 | 15 | 20 | 15 |  | 13 | 12.5 (≈ 40.6 µM) | 6.25 (≈ 20.3 µM) | 100 (≈ 325 µM) | 25 (≈ 81.2 µM) | inactive
18 | O=C(N/N=C/c1ccccc1)c1cc(Cl)c[nH]1 | 14 | 17 | 14 |  | 20 | 12.5 (≈ 50.5 µM) | 12.5 (≈ 50.5 µM) | 100 (≈ 404 µM) | 25 (≈ 101 µM) | inactive
19 | O=C(N/N=C/c1c(O)cccc1O)c1cc(Cl)c[nH]1 | 21 | 24 | 14 |  | 18 | 6.25 (≈ 22.3 µM) | 3.12 (≈ 11.2 µM) | 50 (≈ 179 µM) | 25 (≈ 89.4 µM) | inactive
